Measured values pooled from the literature.
Compare with care: the assays were run in different laboratories.
Target: RAC-gamma serine/threonine-protein kinase (AKT3, Homo sapiens, UniProt Q9Y243)

| Structure (SMILES) | effect on | action | technique | concentration | endpoint | result |
| --- | --- | --- | --- | --- | --- | --- |
| N#CC1(c2ccccn2)CCN(Cc2cc(C(=O)O)c(=O)n3ccccc23)CC1 | cell-free assay | – | competition with immobilised ligand | 1 µM | remaining binding | 100% |
| Cc1nn(C)cc1-c1nc2c(N3CCN(Cc4ccc(Cl)cc4)CC3)c(Cl)cnc2[nH]1 | binding | – | competition with immobilised ligand | 1 µM | remaining binding | 100% |
| Cn1cc(-c2cccc(N3CCc4c(sc5c4CC(C)(C)C5)C3=O)c2CO)cc(Nc2ccncn2)c1=O | enzyme activity | inhibitor | – | 1 µM | inhibition | 6% |
| CC(C)(C)c1cc(C=C(C#N)C#N)cc(Br)c1O | enzyme activity | inhibitor | – | 0.5 µM | remaining activity | 111% |
| COc1cc(Nc2ncc(F)c(Nc3ccc4c(n3)NC(=O)C(C)(C)O4)n2)cc(OC)c1OC | binding | – | competition with immobilised ligand | 10 µM | inhibition | 0% |
| Cn1cc(-c2cc(F)cc(N3CCn4c(cc5c4CCCC5)C3=O)c2CO)cc(Nc2ccc(N3CCN(C4COC4)CC3)cn2)c1=O | enzyme activity | inhibitor | – | 0.1 µM | inhibition | 5% |
| Nc1ncc(-c2nc(N3CCOCC3)nc(N3CCOCC3)n2)c(C(F)F)n1 | binding | – | competition with immobilised ligand | 10 µM | remaining binding | 59% |
| COc1ncccc1-c1cnn2ccc(N3CCN(C(=O)OC(C)C)CC3)nc12 | binding | – | competition with immobilised ligand | 1 µM | remaining binding | 100% |
| Cn1cncc1[C@](O)(COc1ccc(C#N)cc1-c1ccc(OC(F)(F)F)cc1)c1ccc(C#N)cc1 | cell-free assay | – | competition with immobilised ligand | 1 µM | remaining binding | 100% |
| O=c1[nH]c2ccccc2n1C1CCN(Cc2ccc(-c3[nH]c4cc5ncnc5cc4nc3-c3ccccc3)cc2)CC1 | cell-free assay | – | – | 0.5 µM | remaining signal | 103% |
